An excerpt weighted towards active compounds, which were near 1.6% of everything screened.
MsrA inh: inhibits bovine methionine sulfoxide reductase A; purified bovine MsrA, absorbance read-out; hit rate 0.75% among 360,000; inhibition, % at 15.5 µM; AID 651718; in the data active means inhibition above about 4.5%;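 further: 0% = vehicle wells with enzyme and 100% = reference inhibitor wells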
SKN-1 inh: inhibitors of C. elegans SKN-1 | C. elegans VP596 Pgst-4::GFP/RFP ratio, acrylamide-induced, 24 h | inhibition, % at 21.8 µM | hit rate 0.49% among 360,000 | AID 624304;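 active means interference check ratio from 0.5 to 1.5 plus GFP to RFP signal ratio inhibition reaching or exceeding a fixed threshold, cut at about 30% in these data, passing the limit was not always enough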
MT1-MMP act inh: MT1-MMP (human) activation inhibition; P50281; HT1080 RFP-PRO-GFP cells, GFP/RFP ratio fluorescence, overnight; percent of plate control window, DMSO zero; GFP/RFP ratio change, % at 20 µM; hit rate 0.061% among 360,000; AID 651647;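 active means GFP/RFP ratio change of at least 30% with cell ATP level not reduced by more than half and red fluorescence within 50% of control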
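Assay system – RFP-PRO-GFP reporter HT1080 cells · Compound dosing – single dose of 20 µM compound, 1% DMSO final · Incubation – overnight compound exposure at 37 °C · Measure – GFP/RFP fluorescence ratio · Benchmarks – DMSO wells and RFP-L50D-GFP cells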
bovine MsrA act: activates bovine MsrA enzyme; purified bovine MsrA, absorbance read-out; activation, % at 10.6 µM; hit rate 0.3% among 360,000; in the data active means activation above about 7.5%;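 further: 0% = vehicle and 100% = reference activator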
p-CIP stab down: compounds decreasing mouse p/CIP protein stability | Q05BA5 | F442A p/CIP-EGFP cells, EGFP fluorescence, 16 h | decrease of EGFP signal, % at 10 µM | hit rate 0.01% among 290,000;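 active means EGFP signal decrease of at least 30% at 10 µM or well 3 SD below plate mean, unless failing retest; inactive means the rest, including hits failing retest or dose response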
The depositor's hits bear a star; nt = no result given.

SMILES | MsrA inh | SKN-1 inh | MT1-MMP act inh | bovine MsrA act | p-CIP stab down
N#C/C(=C\C=C\c1ccccc1)C(=O)NCc1ccco1 | 4.0 | 5.0 | -1.7 | -5.5 | -6.9
Nc1nc2cc3c(cc2cc1C(=O)NCc1cccnc1)OCO3 | 0.6 | nt | nt | nt | nt
O=C(O)C/C(=C\c1cc(Br)cs1)c1nc2ccccc2o1 | 4.6* | 8.4 | 0.7 | -5.2 | -10.2
O=C(CCn1c(=O)c2ccccc2n(CC(=O)NCCC2=CCCCC2)c1=O)NCc1ccco1 | -0.6 | 35.1* | 1.7 | -4.1 | -4.3
NC(=O)c1ncn([C@@H]2O[C@H](C(=O)N[C@H](Cc3c[nH]c4ccccc34)C(=O)N3CCN(CC(=O)N4CCCC4)CC3)[C@@H](O)[C@H]2O)n1 | -0.4 | nt | nt | nt | nt
Cc1cccc(Nc2nc(-c3cccs3)cs2)n1 | 0.8 | 36.3* | -12.8 | -2.6 | 4.9
CN1CCN(C(=O)c2ccccc2N(Cc2ccccc2)S(C)(=O)=O)CC1 | 1.1 | 40.3* | 0.6 | -0.2 | 0.4
CC(C)N(C[C@@H]1CSCCS(=O)(=O)N1)C(C)C | 0.4 | nt | nt | nt | nt
c1ccc(Oc2cc(-c3ccccc3)ncn2)cc1 | -0.4 | 49.7* | 4.9 | -1.7 | -3.6
CCOC(=O)c1ccc(NC(=O)/C=C/c2cccs2)cc1 | 3.3 | 19.2 | -1.8 | -7.7 | -11.1
CCCCCCCNC(=O)C1(CC2CC(c3ccc(Cl)cc3)=NO2)CCN(C(=O)C2(C)CC2)CC1 (stereo not drawn) | nt | 7.0 | -9.0 | 8.5* | 0.1
Clc1ccc(CSc2snnc2-c2ccccc2)cc1 | 0.7 | 9.4 | -2.3 | -8.5 | -0.2
O=C(NCc1ccccc1)[C@@H]1CCCN1C(=O)[C@H]1CCCN1C(=O)c1ccc(F)cc1F | -0.2 | nt | nt | nt | nt
O=S(=O)(O)c1cc(O)c2c(O)c(N=Nc3cc(Cl)ccc3O)c(S(=O)(=O)O)cc2c1 | nt | 89.2 | 77.4* | -0.8 | 11.0
O=C1Nc2ccccc2C(O)(C(=O)NCc2ccco2)N1c1ccc(Cl)c(Cl)c1 (stereo not drawn) | nt | 42.0* | -6.2 | -2.2 | -14.9
CCCc1nc2c(C)cc(Br)cn2c1Cc1cccc(Cl)c1 | 0.8 | nt | nt | nt | nt
C[C@@H]1CN([C@@H](C)CO)C(=O)CCCn2cc(nn2)CO[C@H]1CN(C)C(=O)Nc1ccc(C(F)(F)F)cc1 | -0.6 | nt | nt | nt | nt
CN(CC(=O)NCCc1ccccc1)S(=O)(=O)c1ccc(Br)s1 | 0.5 | 36.6* | 5.0 | -10.5 | -11.7
COc1cc2sc3cc(NCc4ccc(C)o4)ccc3c(=O)c2cc1OC | 2.7 | 36.6* | 9.6 | -2.4 | nt
N#CCn1c2ccccc2c2nc3ccccc3nc21 | -0.2 | 8.1 | -2.2 | 0.4 | -55.8
COc1ccc(-c2ccc(/C=C3\C(=O)N(c4ccccc4)N=C3c3ccccc3)o2)c([N+](=O)[O-])c1 | 0.2 | 14.8 | 0.0 | -2.6 | 0.8
CCCOc1cccc(C2/C(=C(/O)c3ccc(OC)cc3)C(=O)C(=O)N2CCN(C)C)c1 (stereo not drawn) | 3.2 | -7.0 | 1.4 | -9.2 | 5.9
CC1CCCCC1N1CN=C(Nc2nc3ccccc3s2)NC1 (stereo not drawn) | -1.4 | 56.3* | 7.1 | 2.3 | -7.8
CC(C)(Sc1cc(C(C)(C)C)c(O)c(C(C)(C)C)c1)Sc1cc(C(C)(C)C)c(O)c(C(C)(C)C)c1 | -0.5 | -5.6 | -8.2 | -1.5 | -4.2
CN1CCCCC(NC(=O)c2ccc(F)c(F)c2)C1=O (stereo not drawn) | 0.0 | nt | nt | nt | nt
SMILES | MsrA inh | SKN-1 inh | MT1-MMP act inh | bovine MsrA act | p-CIP stab down
Nn1c(=S)[nH]c2sc3c(c2c1=O)CCCC3 | 2.4 | 35.6* | 1.6 | 7.1 | nt
CCOC(=O)C1=CCN(S(=O)(=O)c2ccc(Br)cc2)C1c1cccc(Cl)c1 (stereo not drawn) | 0.6 | nt | nt | nt | nt
CCOC(=O)C(Cc1cc(C(C)=O)ccc1OCC)C(=O)OCC | 1.6 | 37.9* | 3.2 | -2.4 | 0.7
O=C(NN=Cc1ccc2c(c1)OCO2)NN=Cc1ccc2c(c1)OCO2 | 3.2 | -4.2 | 3.9 | -4.2 | nt
CC(=O)N1CCN(c2ccc(N3CCN(Cc4ccccc4)[C@H](C)C3)c(C)c2)[C@H](C)C1 | -1.1 | nt | nt | nt | nt
Cc1c(C)c2c(OCC(=O)O)cc3c(c2oc1=O)CCC(C)(C)O3 | 1.5 | -17.4 | -0.8 | -1.9 | -3.7
Cc1ccc(-c2nn(-c3ccccc3)cc2CSC(=N)N)cc1 | 0.2 | 42.8* | -2.6 | -3.5 | -9.8
NC(=S)N=Nc1c(O)[nH]c2ccc(F)cc12 | 4.5* | 0.0 | 7.6 | -2.1 | 8.7
CC(C)(C)OC(=O)NCC12C=CC(O1)C1C(=O)N(Cc3ccccc3)C(=O)C12 (stereo not drawn) | -1.0 | 37.0* | -2.2 | -3.2 | -6.1
CN1OC[C@@H]2CN(CC3CCCCC3)[C@H](c3ccc(-c4ccc(C#N)cc4)cc3)C[C@@H]21 | 1.5 | nt | nt | nt | nt
Cc1ccc(C(C#N)c2ccc3c(C(F)(F)F)cc(C(F)(F)F)nc3n2)cc1 (stereo not drawn) | 0.5 | 43.8* | 5.0 | -3.7 | -1.6
O=C(c1ccccc1)c1c[nH]c2cc3c(cc2c1=O)OCCO3 | 3.3 | 47.4* | -1.2 | -2.9 | -1.5
Nc1[nH]c(C(=O)c2ccc(Cl)cc2)c(-c2ccc(Br)cc2)c1C(=O)c1c[nH]c2ccc(F)cc12 | 1.0 | nt | nt | nt | nt
O=C(Nc1ccccc1)Nc1csc2ccccc12 | -1.7 | 35.4* | -2.5 | -0.7 | -14.2
CCN(CC)c1ccc(N=Nc2ncn[nH]2)cc1 | 0.4 | 45.6* | 28.5 | -2.9 | -37.4
C[C@@H]1CN([C@@H](C)CO)C(=O)CCCn2cc(nn2)CO[C@H]1CN(C)C(=O)Nc1cccc(C(F)(F)F)c1 | 0.9 | nt | nt | nt | nt
CCCCOCC1CN(CCCC)S(=O)(=O)c2c(Oc3ccc(OC)cc3)cccc2O1 (stereo not drawn) | 0.5 | nt | nt | nt | nt
C[C@@H]1CN(S(=O)(=O)C(C)(C)C)[C@H](CCO)/C1=C\CCO | 0.8 | nt | nt | nt | nt
CCOCCCNC(=O)C(c1ccc(Cl)cc1)N1CCC2(CC1)OCCO2 (stereo not drawn) | 0.3 | 37.0* | -3.5 | -10.9 | -14.2
Cc1ccc(C(=O)N(C)CC(=O)Nc2ccc(N3CCOCC3)cc2)s1 | -1.0 | 35.2* | -1.0 | -4.0 | nt
CCS(=O)(=O)N1CCN(c2ccc([N+](=O)[O-])c(NC(C)c3ccccc3)c2)CC1 (stereo not drawn) | 7.3* | 8.9 | -2.0 | -3.9 | -14.5
N#CC(c1ccccc1)c1ccc2c(C(F)(F)F)cc(C(F)(F)F)nc2n1 (stereo not drawn) | 0.0 | 18.0 | 1.2 | -1.8 | -8.7
CC(C)(C)NC(=O)CN(C(=O)CCC(=O)Nc1nccs1)c1cccc(C(F)(F)F)c1 | -0.4 | 35.3* | -3.0 | 0.8 | 2.1
CC(=O)Nc1nc(-c2ccc([N+](=O)[O-])cc2)cs1 | 1.6 | 0.9 | 3.3 | -4.5 | 2.8
O=C(CCN1CCCCCC1)Nc1ccccc1F | 0.1 | 49.1* | 2.0 | -0.2 | nt
Oc1ccc(/C=N/Nc2cccc3cccnc23)c(O)c1 | 3.9 | 11.4 | -6.6 | -1.9 | -24.8
Brc1ccccc1-n1nnc(-c2nccs2)n1 | -0.6 | 25.6 | 0.6 | -8.3 | 5.0
C[C@H]1COc2cc(N3CCOCC3)ccc2S(=O)(=O)N1 | 1.6 | nt | nt | nt | nt

High-throughput results (PubChem)
